Among the data in ChEMBL document CHEMBL1795242, “Peptidomimetic inhibitors of bacterial peptide deformylase” (Bioorg Med Chem Lett, 2011) are MIC, IC50 and inhibition values, retold here.

What is called IC50 is the concentration needed to halve the response being measured. A lower IC50 goes with inhibition by little substance. As usually defined, the inhibition is how much of the control response was suppressed. The low end stands for little suppression, the high end for strong suppression.

≈ marks a conversion by molar mass, not a printed value. A value given as a limit tells only on which side of the number the result lay.

One test has as its system Haemophilus influenzae. The test can be described thus: Antibacterial activity against Haemophilus influenzae. In kind it is functional. In outline: (§1)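 MIC against respiratory-tract-infection pathogens: Gram-positive S. pneumoniae and Gram-negative H. influenzae and M. catarrhalis. Where more than one strain was tested, the MIC is given as a range across strains. The minimum number of strains was 3 for H. influenzae and 1 for M. catarrhalis.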

Another test has as its target T1, Peptide deformylase (Escherichia coli, UniProt Q9JN24).
T1 sequence (Q9JN24 whole entry): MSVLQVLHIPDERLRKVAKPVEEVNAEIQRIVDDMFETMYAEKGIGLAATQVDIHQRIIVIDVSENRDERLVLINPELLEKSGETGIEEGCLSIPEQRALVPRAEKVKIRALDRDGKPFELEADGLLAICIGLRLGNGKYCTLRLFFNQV
The test can be described thus: Inhibition of Escherichia coli nickel containing peptide deformylase.

The test system of the next test is Streptococcus pneumoniae. Description: Antibacterial activity against Streptococcus pneumoniae. In kind it is functional. The gist of the method: as §1
The subject of another test is Moraxella catarrhalis. Description: Antibacterial activity against Moraxella catarrhalis. In kind it is functional. In outline: as §1
Test [1] concerns the target T2, Peptide deformylase (Escherichia coli) (UniProt Q9JN24).
T2 sequence (whole entry): T1 sequence (Q9JN24 whole entry)
Description: Inhibition of Escherichia coli nickel containing peptide deformylase at 1 uM.

For `O=CN(O)C[C@@H](CC1CCCC1)C(=O)N1CCCCN1C(=O)C1CCCCC1`, the MIC was 4 µg/mL (≈ 10.2 µM) against Haemophilus influenzae and 0.5 µg/mL (≈ 1.27 µM) with Streptococcus pneumoniae. This compound gave a concentration for half-maximal inhibition (IC50) against Peptide deformylase of 200 nM.

In the case of `O=CN(O)C[C@@H](CC1CCCC1)C(=O)N1CCCCN1C(=O)Nc1ccccc1`, the MIC with Haemophilus influenzae is under 0.125 µg/mL; against Streptococcus pneumoniae, 2 µg/mL (≈ 4.97 µM). Further, on Peptide deformylase, it took 20 nM to reach half-maximal inhibition (IC50).

Consider `O=C(C[C@@H](CC1CCCC1)C(=O)N1CCCCN1C(=O)Nc1ccccc1)NO`, for which the MIC stood at 1 µg/mL (≈ 2.48 µM) in the test with Haemophilus influenzae and 4 µg/mL (≈ 9.94 µM) in the test on Streptococcus pneumoniae. The compound also gave an IC50 against Peptide deformylase of 20 nM.

On to `O=CN(O)C[C@@H](CC1CCCC1)C(=O)N1CCCCN1C(=O)c1ccco1`, for which the MIC is under 0.125 µg/mL in the test on Moraxella catarrhalis, under 0.125 µg/mL with Haemophilus influenzae and 0.5 µg/mL (≈ 1.32 µM) in the test on Streptococcus pneumoniae. On Peptide deformylase, this compound registered a concentration for half-maximal inhibition (IC50) of 5 nM.

`O=CN(O)C[C@@H](CC1CCCC1)C(=O)N1CCCCN1C(=O)c1cccnc1`: in test [1], the inhibition came to 40%.

As to `CC(C)(C)OC(=O)N1CCCN1C(=O)[C@H](CC1CCCC1)CN(O)C=O`, the MIC against Moraxella catarrhalis is under 0.125 µg/mL; in the test on Haemophilus influenzae it was 0.5 µg/mL (≈ 1.35 µM); against Streptococcus pneumoniae, 8 µg/mL (≈ 21.7 µM). Inhibition on Peptide deformylase was half-maximal at 30 nM (IC50).

Turning to `COc1cccc(NC(=O)N2CCCN2C(=O)[C@H](CC2CCCC2)CN(O)C=O)c1`, the MIC was under 0.125 µg/mL in the test with Haemophilus influenzae and 4 µg/mL (≈ 9.56 µM) in the test with Streptococcus pneumoniae. Moreover, on Peptide deformylase, the half-maximal inhibitory concentration (IC50) amounted to 10 nM.

The compound `O=CN(O)C[C@@H](CC1CCCC1)C(=O)N1CCCN1C(=O)C1CCCCC1` gave an MIC against Haemophilus influenzae of 4 µg/mL (≈ 10.5 µM). In addition, on Peptide deformylase, half-maximal inhibition (IC50) was put at 40 nM.

In the case of `O=CN(O)C[C@@H](CC1CCCC1)C(=O)N1CCCN1C(=O)Cc1ccccc1`, the MIC in the test on Haemophilus influenzae was determined as 2 µg/mL (≈ 5.16 µM); in the test on Streptococcus pneumoniae, 4 µg/mL (≈ 10.3 µM). Moreover, at Peptide deformylase, the IC50 came to 30 nM.

Consider `O=CN(O)C[C@@H](CC1CCCC1)C(=O)N1CCCCN1C(=O)Cc1ccccc1`, for which the MIC came to 0.25 µg/mL (≈ 0.623 µM) in the test on Haemophilus influenzae and 0.5 µg/mL (≈ 1.25 µM) in the test with Streptococcus pneumoniae. This compound yielded a 50% inhibitory concentration (IC50) at Peptide deformylase of 60 nM.

For the compound `O=CN(O)C[C@@H](CC1CCCC1)C(=O)N1CCCN1C(=O)c1ccc(F)cc1`, the MIC against Haemophilus influenzae amounted to 4 µg/mL (≈ 10.2 µM). In addition, 20 nM corresponded to half-maximal inhibition against Peptide deformylase (IC50).

For `O=CN(O)C[C@@H](CC1CCCC1)C(=O)N1CCCN1C(=O)Nc1ccccc1`, the MIC is under 0.125 µg/mL in the test on Haemophilus influenzae and 4 µg/mL (≈ 10.3 µM) against Streptococcus pneumoniae. For the same compound, the IC50 against Peptide deformylase worked out at 10 nM.

For the compound `COc1ccc(C(=O)N2CCCN2C(=O)[C@H](CC2CCCC2)CN(O)C=O)cc1`, the MIC in the test on Haemophilus influenzae is 16 µg/mL (≈ 39.7 µM); against Streptococcus pneumoniae it was 4 µg/mL (≈ 9.91 µM). The compound further gave a 50% inhibitory concentration (IC50) against Peptide deformylase of 50 nM.

Take `O=CN(O)C[C@@H](CC1CCCC1)C(=O)N1CCCN1C(=O)Nc1ccc(C(F)(F)F)cc1`: the MIC against Moraxella catarrhalis is 0.06 µg/mL (≈ 0.131 µM); with Haemophilus influenzae, 2 µg/mL (≈ 4.38 µM); in the test on Streptococcus pneumoniae it was 2 µg/mL (≈ 4.38 µM). The IC50 against Peptide deformylase came to 30 nM.

On to `O=CN(O)C[C@@H](CC1CCCC1)C(=O)N1CCCN1C(=O)c1cccnc1`, for which, in the test with Haemophilus influenzae, the MIC was 2 µg/mL (≈ 5.34 µM). Moreover, the IC50 against Peptide deformylase was 300 nM.

In the case of `O=C(C[C@@H](CC1CCCC1)C(=O)N1CCCCN1C(=O)c1ccco1)NO`, the MIC against Moraxella catarrhalis is 0.06 µg/mL (≈ 0.159 µM); with Haemophilus influenzae, 0.06 µg/mL (≈ 0.159 µM); against Streptococcus pneumoniae it was 2 µg/mL (≈ 5.3 µM). At Peptide deformylase, the half-inhibitory concentration (IC50) amounted to 8 nM.

In turn, `O=CN(O)C[C@@H](CC1CCCC1)C(=O)N1CCCN1C(=O)c1ccccc1` had an MIC with Haemophilus influenzae of 2 µg/mL (≈ 5.36 µM). At Peptide deformylase, this compound returned an IC50 of 70 nM.

With `COc1cccc(NC(=O)N2CCCCN2C(=O)[C@H](CC2CCCC2)CN(O)C=O)c1`, the values for the MIC against Haemophilus influenzae and in the test on Streptococcus pneumoniae were under 0.125 µg/mL and 2 µg/mL (≈ 4.62 µM), respectively. At Peptide deformylase, this compound gave a half-maximal inhibitory concentration (IC50) of 20 nM.

In turn, `O=CN(O)C[C@@H](CC1CCCC1)C(=O)N1CCCN1C(=O)c1ccoc1` gave an MIC in the test on Haemophilus influenzae of 1 µg/mL (≈ 2.75 µM). Besides, at Peptide deformylase, the half-maximal inhibitory concentration (IC50) was found to be 10 nM.

`O=CN(O)C[C@@H](CC1CCCC1)C(=O)N1CCCN1C(=O)c1ccco1`: the MIC in the test on Moraxella catarrhalis is under 0.125 µg/mL; with Haemophilus influenzae, under 0.125 µg/mL; against Streptococcus pneumoniae, 4 µg/mL (≈ 11 µM). At Peptide deformylase, this compound returned a 50% inhibitory concentration (IC50) of 30 nM.

In the case of `COCC(=O)N1CCCN1C(=O)[C@H](CC1CCCC1)CN(O)C=O`, the MIC against Haemophilus influenzae came to 1 µg/mL (≈ 2.93 µM). Moreover, 60 nM corresponded to half-maximal inhibition against Peptide deformylase (IC50).

In turn, `O=CN(O)C[C@@H](CC1CCCC1)C(=O)N1CCCCN1C(=O)Nc1ccc(C(F)(F)F)cc1` had an MIC in the test on Haemophilus influenzae of 0.25 µg/mL (≈ 0.531 µM). At Peptide deformylase, this compound displayed an IC50 of 9 nM.

For `O=CN(O)C[C@@H](CC1CCCC1)C(=O)N1CCCN1C(=O)Nc1ccc(F)cc1`, the MIC against Haemophilus influenzae was under 0.125 µg/mL; with Streptococcus pneumoniae, 8 µg/mL (≈ 19.7 µM). Moreover, at Peptide deformylase, the half-maximal inhibitory concentration (IC50) stood at 10 nM.

As to `COc1ccccc1NC(=O)N1CCCCN1C(=O)[C@H](CC1CCCC1)CN(O)C=O`, the MIC came out at 0.5 µg/mL (≈ 1.16 µM) in the test with Haemophilus influenzae and 4 µg/mL (≈ 9.25 µM) against Streptococcus pneumoniae. On Peptide deformylase, 10 nM corresponded to half-maximal inhibition (IC50).

Regarding `O=CN(O)C[C@@H](CC1CCCC1)C(=O)N1CCCCN1C(=O)c1ccncc1`, the MIC against Haemophilus influenzae and with Streptococcus pneumoniae was 2 µg/mL (≈ 5.15 µM) in each case. The same compound came in with a half-maximal inhibitory concentration (IC50) at Peptide deformylase of 300 nM.

For the compound `O=CN(O)C[C@@H](CC1CCCC1)C(=O)N1CCCCN1C(=O)c1ccoc1`, the MIC against Moraxella catarrhalis is under 0.03 µg/mL; against Haemophilus influenzae it was 0.125 µg/mL (≈ 0.331 µM); in the test with Streptococcus pneumoniae, 0.5 µg/mL (≈ 1.32 µM). For the same compound, the IC50 against Peptide deformylase is 6 nM.

In the case of `O=CN(O)C[C@@H](CC1CCCC1)C(=O)N1CCCCN1C(=O)c1ccc(F)cc1`, the MIC against Haemophilus influenzae and against Streptococcus pneumoniae was 0.5 µg/mL (≈ 1.23 µM) in each case. This compound came in with an IC50 on Peptide deformylase of 60 nM.

For `O=CN(O)C[C@@H](CC1CCCC1)C(=O)N1CCCCN1C(=O)Nc1ccc(F)cc1`, the figures for the MIC against Haemophilus influenzae and in the test with Streptococcus pneumoniae were under 0.125 µg/mL and 4 µg/mL (≈ 9.51 µM), respectively. The same compound displayed an IC50 on Peptide deformylase of 10 nM.

On to `O=CN(O)C[C@@H](CC1CCCC1)C(=O)N1CCCCN1C(=O)c1ccccc1`, for which the MIC against Haemophilus influenzae is 1 µg/mL (≈ 2.58 µM); against Streptococcus pneumoniae, 0.5 µg/mL (≈ 1.29 µM). On Peptide deformylase, this compound yielded an IC50 of 500 nM.

For `CC(C)(C)OC(=O)N1CCCCN1C(=O)[C@H](CC1CCCC1)CN(O)C=O`, the MIC with Haemophilus influenzae amounted to 1 µg/mL (≈ 2.61 µM); in the test on Streptococcus pneumoniae, 4 µg/mL (≈ 10.4 µM). In addition, the IC50 against Peptide deformylase was 9 nM.

For `COc1ccc(C(=O)N2CCCCN2C(=O)[C@H](CC2CCCC2)CN(O)C=O)cc1`, the MIC was found to be 1 µg/mL (≈ 2.4 µM) in the test on Haemophilus influenzae and 0.5 µg/mL (≈ 1.2 µM) against Streptococcus pneumoniae. In addition, half-maximal inhibition against Peptide deformylase (IC50) was put at 100 nM.

Take `O=CN(O)C[C@@H](CC1CCCC1)C(=O)N1CCCN1C(=O)c1ccncc1`: the MIC with Haemophilus influenzae was 2 µg/mL (≈ 5.34 µM); against Streptococcus pneumoniae, 16 µg/mL (≈ 42.7 µM). The compound also came in with an IC50 at Peptide deformylase of 60 nM.

Take `COCC(=O)N1CCCCN1C(=O)[C@H](CC1CCCC1)CN(O)C=O`: the MIC in the test on Haemophilus influenzae stood at 0.25 µg/mL (≈ 0.703 µM); in the test on Streptococcus pneumoniae it was 1 µg/mL (≈ 2.81 µM). In addition, the 50% inhibitory concentration (IC50) against Peptide deformylase is 200 nM.

On to `COc1ccccc1NC(=O)N1CCCN1C(=O)[C@H](CC1CCCC1)CN(O)C=O`, for which the MIC was 0.25 µg/mL (≈ 0.597 µM) in the test with Moraxella catarrhalis, 1 µg/mL (≈ 2.39 µM) with Haemophilus influenzae and 8 µg/mL (≈ 19.1 µM) against Streptococcus pneumoniae. For the same compound, the 50% inhibitory concentration (IC50) against Peptide deformylase was determined as 7 nM.
